From ChEMBL document CHEMBL1158040, “Biological activities and 3D QSAR studies of a series of Delisea pulchra (cf. fimbriata) derived natural products” (J Nat Prod, 2006)
Converted amounts (≈) assume the structure as drawn. The source made the active and inactive calls. No cut-off for these calls is given here.

System: Lu1
Test: Cytotoxicity against human Lu1 cells
Type: functional
Details: read-out: ED50 (the source's name)
With `CCC[C@@H](O)C1=C(Br)[C@](CI)(OC)OC1=O` the EC50 was over 20 µg/mL. `CCC[C@@H](OC(C)=O)C1=C(Br)[C@@](C)(OC)OC1=O` showed an EC50 of over 20 µg/mL. Work on `CCC[C@@H](OC(C)=O)C1=C(Br)[C@](C)(OC)OC1=O` yielded an EC50 of over 20 µg/mL.

System: Escherichia coli
Test: Antimicrobial activity against Escherichia coli at 10 ug
Type: functional, organism-based
Details: not given
Method in brief: (§1)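 Direct bioautography: each compound is spotted onto TLC plates and the solvent evaporated. The test organism is then grown directly on the plate. Growth inhibition is scored at the spot as active (+) or very active (++). Where a number is given, it is the radius in mm of the inhibition zone around the spot.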
With `CCC[C@@H](O)C1=C(Br)[C@](CI)(OC)OC1=O` the Activity was “Active”. For `CCC[C@@H](OC(C)=O)C1=C(Br)[C@@](C)(OC)OC1=O`, the Activity was “inactive”. In the case of `CCC[C@@H](OC(C)=O)C1=C(Br)[C@](C)(OC)OC1=O`, the Activity is reported as “inactive”.

System: KB
Test: Cytotoxicity against vinblastine-sensitive human KB cells
Type: functional
Details: read-out: ED50 (the source's name)
`CCC[C@@H](O)C1=C(Br)[C@](CI)(OC)OC1=O` gave an EC50 of over 20 µg/mL. `CCC[C@@H](OC(C)=O)C1=C(Br)[C@@](C)(OC)OC1=O` showed an EC50 of 10.7 µg/mL (≈ 33.3 µM). `CCC[C@@H](OC(C)=O)C1=C(Br)[C@](C)(OC)OC1=O` gave an EC50 of 5.6 µg/mL (≈ 17.4 µM).

System: Bacillus subtilis
Test: Antimicrobial activity against Bacillus subtilis at 10 ug
Type: functional, organism-based
Details: not given
Method in brief: as §1
For `CCC[C@@H](O)C1=C(Br)[C@](CI)(OC)OC1=O`, the Activity was “Active”. In the case of `CCC[C@@H](OC(C)=O)C1=C(Br)[C@@](C)(OC)OC1=O`, the Activity is reported as “inactive”. In the case of `CCC[C@@H](OC(C)=O)C1=C(Br)[C@](C)(OC)OC1=O`, the Activity is reported as “Active”.

System: LNCaP
Test: Cytotoxicity against human LNCAP cells
Type: functional
Details: read-out: ED50 (the source's name)
Compound `CCC[C@@H](O)C1=C(Br)[C@](CI)(OC)OC1=O` has an EC50 of 9.1 µg/mL (≈ 22.5 µM). `CCC[C@@H](OC(C)=O)C1=C(Br)[C@@](C)(OC)OC1=O` showed an EC50 of 1.7 µg/mL (≈ 5.29 µM). With `CCC[C@@H](OC(C)=O)C1=C(Br)[C@](C)(OC)OC1=O` the EC50 was 3.6 µg/mL (≈ 11.2 µM).

System: Micrococcus luteus
Test: Antimicrobial activity against Micrococcus luteus at 10 ug
Type: functional, organism-based
Details: not given
Method in brief: as §1
With `CCC[C@@H](O)C1=C(Br)[C@](CI)(OC)OC1=O` the Activity was “Active”. With `CCC[C@@H](OC(C)=O)C1=C(Br)[C@@](C)(OC)OC1=O` the Activity was “Active”. For `CCC[C@@H](OC(C)=O)C1=C(Br)[C@](C)(OC)OC1=O`, the Activity was “Active”.

System: Bacillus subtilis
Test: Antimicrobial activity against Bacillus subtilis at 1 ug
Type: functional, organism-based
Details: not given
Method in brief: as §1
In the case of `CCC[C@@H](O)C1=C(Br)[C@](CI)(OC)OC1=O`, the Activity is reported as “inactive”. With `CCC[C@@H](OC(C)=O)C1=C(Br)[C@@](C)(OC)OC1=O` the Activity was “inactive”. In the case of `CCC[C@@H](OC(C)=O)C1=C(Br)[C@](C)(OC)OC1=O`, the Activity is reported as “inactive”.

System: Bacillus subtilis
Test: Antimicrobial activity against Bacillus subtilis at 5 ug
Type: functional, organism-based
Details: not given
Method in brief: as §1
For `CCC[C@@H](O)C1=C(Br)[C@](CI)(OC)OC1=O`, the Activity was “inactive”. For `CCC[C@@H](OC(C)=O)C1=C(Br)[C@@](C)(OC)OC1=O`, the Activity was “inactive”. With `CCC[C@@H](OC(C)=O)C1=C(Br)[C@](C)(OC)OC1=O` the Activity was “Active”.

System: Micrococcus luteus
Test: Antimicrobial activity against Micrococcus luteus at 0.1 ug
Type: functional, organism-based
Details: not given
Method in brief: as §1
With `CCC[C@@H](O)C1=C(Br)[C@](CI)(OC)OC1=O` the Activity was “inactive”. In the case of `CCC[C@@H](OC(C)=O)C1=C(Br)[C@@](C)(OC)OC1=O`, the Activity is reported as “inactive”. With `CCC[C@@H](OC(C)=O)C1=C(Br)[C@](C)(OC)OC1=O` the Activity was “inactive”.

System: Penicillium oxalicum
Test: Antimicrobial activity against Penicillium oxalicum at 0.1 ug
Type: functional
Details: not given
Method in brief: as §1
For `CCC[C@@H](O)C1=C(Br)[C@](CI)(OC)OC1=O`, the Activity was “inactive”. For `CCC[C@@H](OC(C)=O)C1=C(Br)[C@@](C)(OC)OC1=O`, the Activity was “inactive”. In the case of `CCC[C@@H](OC(C)=O)C1=C(Br)[C@](C)(OC)OC1=O`, the Activity is reported as “inactive”.

Target: Human immunodeficiency virus type 1 reverse transcriptase (Human immunodeficiency virus 1) (UniProt Q72547)
Test: Inhibition of HIV1 RT at 200 uM
Details: not given
Method in brief: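 HIV-1 reverse transcriptase inhibition was measured in an ELISA-based system.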
In the case of `CCC[C@@H](O)C1=C(Br)[C@](CI)(OC)OC1=O`, the Activity is reported as “inactive”. With `CCC[C@@H](OC(C)=O)C1=C(Br)[C@@](C)(OC)OC1=O` the Activity was “inactive”. With `CCC[C@@H](OC(C)=O)C1=C(Br)[C@](C)(OC)OC1=O` the Activity was “inactive”.

System: Escherichia coli
Test: Antimicrobial activity against Escherichia coli at 1 ug
Type: functional, organism-based
Details: not given
Method in brief: as §1
With `CCC[C@@H](O)C1=C(Br)[C@](CI)(OC)OC1=O` the Activity was “inactive”. In the case of `CCC[C@@H](OC(C)=O)C1=C(Br)[C@@](C)(OC)OC1=O`, the Activity is reported as “inactive”. For `CCC[C@@H](OC(C)=O)C1=C(Br)[C@](C)(OC)OC1=O`, the Activity was “inactive”.

System: Penicillium oxalicum
Test: Antimicrobial activity against Penicillium oxalicum at 1 ug
Type: functional
Details: read-out: IZ
Method in brief: as §1
Work on `CCC[C@@H](O)C1=C(Br)[C@](CI)(OC)OC1=O` yielded a zone of inhibition at 1 µg/disc of 2 mm. Compound `CCC[C@@H](OC(C)=O)C1=C(Br)[C@@](C)(OC)OC1=O` has a zone of inhibition at 1 µg/disc of 3 mm. Work on `CCC[C@@H](OC(C)=O)C1=C(Br)[C@](C)(OC)OC1=O` yielded a zone of inhibition at 1 µg/disc of 8 mm.

System: Penicillium oxalicum
Test: Antimicrobial activity against Penicillium oxalicum at 5 ug
Type: functional
Details: read-out: IZ
Method in brief: as §1
Work on `CCC[C@@H](O)C1=C(Br)[C@](CI)(OC)OC1=O` yielded a zone of inhibition at 5 µg/disc of 6 mm. For `CCC[C@@H](OC(C)=O)C1=C(Br)[C@@](C)(OC)OC1=O`, the zone of inhibition at 5 µg/disc was 6 mm. In the case of `CCC[C@@H](OC(C)=O)C1=C(Br)[C@](C)(OC)OC1=O`, the zone of inhibition at 5 µg/disc is reported as 12 mm.

System: Plasmodium falciparum
Test: Antimalarial activity against chloroquine-sensitive Plasmodium falciparum D6 at 10 ug/ml
Type: functional
Details: not given
`CCC[C@@H](O)C1=C(Br)[C@](CI)(OC)OC1=O` gave an Activity of over 50%. In the case of `CCC[C@@H](OC(C)=O)C1=C(Br)[C@@](C)(OC)OC1=O`, the Activity is reported as over 50%. Compound `CCC[C@@H](OC(C)=O)C1=C(Br)[C@](C)(OC)OC1=O` has an Activity of over 50%.

System: Escherichia coli
Test: Antimicrobial activity against Escherichia coli at 0.1 ug
Type: functional, organism-based
Details: not given
Method in brief: as §1
For `CCC[C@@H](O)C1=C(Br)[C@](CI)(OC)OC1=O`, the Activity was “inactive”. For `CCC[C@@H](OC(C)=O)C1=C(Br)[C@@](C)(OC)OC1=O`, the Activity was “inactive”. In the case of `CCC[C@@H](OC(C)=O)C1=C(Br)[C@](C)(OC)OC1=O`, the Activity is reported as “inactive”.

System: ZR-75-1
Test: Cytotoxicity against human ZR-75-1 cells
Type: functional
Details: read-out: ED50 (the source's name)
With `CCC[C@@H](O)C1=C(Br)[C@](CI)(OC)OC1=O` the EC50 was 6.4 µg/mL (≈ 15.8 µM). `CCC[C@@H](OC(C)=O)C1=C(Br)[C@@](C)(OC)OC1=O` showed an EC50 of 2.4 µg/mL (≈ 7.47 µM). `CCC[C@@H](OC(C)=O)C1=C(Br)[C@](C)(OC)OC1=O` gave an EC50 of 4 µg/mL (≈ 12.5 µM).

System: KB
Test: Cytotoxicity against human KB cells
Type: functional
Details: read-out: ED50 (the source's name)
In the case of `CCC[C@@H](O)C1=C(Br)[C@](CI)(OC)OC1=O`, the EC50 is reported as over 20 µg/mL. Compound `CCC[C@@H](OC(C)=O)C1=C(Br)[C@@](C)(OC)OC1=O` has an EC50 of 5.4 µg/mL (≈ 16.8 µM). For `CCC[C@@H](OC(C)=O)C1=C(Br)[C@](C)(OC)OC1=O`, the EC50 was 3.9 µg/mL (≈ 12.1 µM).

System: Escherichia coli
Test: Antimicrobial activity against Escherichia coli at 5 ug
Type: functional, organism-based
Details: not given
Method in brief: as §1
For `CCC[C@@H](O)C1=C(Br)[C@](CI)(OC)OC1=O`, the Activity was “Active”. With `CCC[C@@H](OC(C)=O)C1=C(Br)[C@@](C)(OC)OC1=O` the Activity was “inactive”. In the case of `CCC[C@@H](OC(C)=O)C1=C(Br)[C@](C)(OC)OC1=O`, the Activity is reported as “inactive”.

System: KB
Test: Cytotoxicity against vinblastine-resistant human KB cells
Type: functional
Details: read-out: ED50 (the source's name)
Method in brief: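 The vinblastine-resistant KB-V1 line was tested both with and without added vinblastine in the cultured tumour-cell cytotoxicity panel. Results are reported as ED50.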
`CCC[C@@H](O)C1=C(Br)[C@](CI)(OC)OC1=O` gave an EC50 of over 20 µg/mL. In the case of `CCC[C@@H](OC(C)=O)C1=C(Br)[C@@](C)(OC)OC1=O`, the EC50 is reported as 2.8 µg/mL (≈ 8.72 µM). With `CCC[C@@H](OC(C)=O)C1=C(Br)[C@](C)(OC)OC1=O` the EC50 was 4.7 µg/mL (≈ 14.6 µM).

System: Penicillium oxalicum
Test: Antimicrobial activity against Penicillium oxalicum at 10 ug
Type: functional
Details: read-out: IZ
Method in brief: as §1
`CCC[C@@H](O)C1=C(Br)[C@](CI)(OC)OC1=O` showed a zone of inhibition at 10 µg/disc of 6 mm. `CCC[C@@H](OC(C)=O)C1=C(Br)[C@@](C)(OC)OC1=O` showed a zone of inhibition at 10 µg/disc of 8 mm. For `CCC[C@@H](OC(C)=O)C1=C(Br)[C@](C)(OC)OC1=O`, the zone of inhibition at 10 µg/disc was 16 mm.

System: Micrococcus luteus
Test: Antimicrobial activity against Micrococcus luteus at 5 ug
Type: functional, organism-based
Details: not given
Method in brief: as §1
In the case of `CCC[C@@H](O)C1=C(Br)[C@](CI)(OC)OC1=O`, the Activity is reported as “Active”. For `CCC[C@@H](OC(C)=O)C1=C(Br)[C@@](C)(OC)OC1=O`, the Activity was “Active”. With `CCC[C@@H](OC(C)=O)C1=C(Br)[C@](C)(OC)OC1=O` the Activity was “Active”.

System: not listed separately
Test: Inhibition of TK assessed as residual activity at 200 ug/ml
Details: not given
Method in brief: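 The enzyme was tyrosine kinase p56lck, with test compounds at 200 μg/mL. The read-out is the remaining enzyme activity.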
With `CCC[C@@H](O)C1=C(Br)[C@](CI)(OC)OC1=O` the Activity was 55.7%. `CCC[C@@H](OC(C)=O)C1=C(Br)[C@](C)(OC)OC1=O` gave an Activity of 86%.

System: Bacillus subtilis
Test: Antimicrobial activity against Bacillus subtilis at 0.1 ug
Type: functional, organism-based
Details: not given
Method in brief: as §1
For `CCC[C@@H](O)C1=C(Br)[C@](CI)(OC)OC1=O`, the Activity was “inactive”. In the case of `CCC[C@@H](OC(C)=O)C1=C(Br)[C@@](C)(OC)OC1=O`, the Activity is reported as “inactive”. For `CCC[C@@H](OC(C)=O)C1=C(Br)[C@](C)(OC)OC1=O`, the Activity was “inactive”.

System: Micrococcus luteus
Test: Antimicrobial activity against Micrococcus luteus at 1 ug
Type: functional, organism-based
Details: not given
Method in brief: as §1
With `CCC[C@@H](O)C1=C(Br)[C@](CI)(OC)OC1=O` the Activity was “inactive”. With `CCC[C@@H](OC(C)=O)C1=C(Br)[C@@](C)(OC)OC1=O` the Activity was “Active”. For `CCC[C@@H](OC(C)=O)C1=C(Br)[C@](C)(OC)OC1=O`, the Activity was “inactive”.
